High-throughput results as filed in PubChem BioAssay.
In the library only some 2.4% were active in any assay of this set; here they are far more common.
NPY2 pot ag = NPY-Y2 potentiators or agonists, primary screen, cell-based; Neuropeptide Y receptor type 2 (Homo sapiens), P49146; cells expressing NPY-Y2, potentiator/agonist read-out; activation, % at 3.6 µM; 220,000 compounds, 0.45% hits; in the data active means activation above about 27%;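 further: cells stimulated with NPY near EC25 plus isoproterenol at EC100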
NPY Y2 blocker = NPY-Y2 receptor antagonists, primary screen, cell-based; inhibition, % at 2.7 µM; Neuropeptide Y receptor type 2 (Homo sapiens), P49146; 140,000 compounds, 0.99% hits; NPY-Y2 expressing cells, antagonist mode; in the data active means inhibition above about 17%
NPY-Y1 PAM-ag = NPY-Y1 receptor potentiators or agonists, primary screen, cell-based; activation, % at 3.6 µM; NPY-Y1 expressing cells, potentiator/agonist activation; 220,000 compounds, 0.37% hits; in the data active means activation above about 33%, passing the limit was not always enough;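 further: cells stimulated with NPY at EC10 then isoproterenol at EC100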
NPY Y1 blocker = NPY-Y1 receptor antagonists, primary screen, cell-based. HEK293-CNG Y1 cells, membrane potential fluorescence; NPY at EC95, then isoproterenol. inhibition, % at 3.6 µM. 200,000 compounds, 1% hits;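 active means inhibition above the campaign mean inhibition of all tested compounds plus 3 SD, cut at about 20% in these data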
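material = HEK293 cells with Y1 receptor plus CNG channel | also added = NPY 25 nM then isoproterenol 1 µM plus Ro 20-1724 25 µM | schedule = dye 3 h, compound 60 min room temperature, stimulation 45 min | measured by = membrane potential fluorescence | benchmarks = high control isoproterenol alone, low control NPY with isoproterenol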
S1P4 antag = S1P4 receptor antagonists, primary screen, cell-based; Sphingosine 1-phosphate receptor 4 (Homo sapiens), O95977; S1P4-expressing cells, antagonist mode, reporter read-out; inhibition, % at 4.98 µM; 220,000 compounds, 0.26% hits; in the data active means inhibition above about 29%
S1P4 agonist = S1P4 receptor agonists, primary screen, cell-based; Sphingosine 1-phosphate receptor 4 (Homo sapiens), O95977; 220,000 compounds, 0.35% hits; activation, % at 4.98 µM; S1P4-expressing cell line, agonist reporter assay; in the data active means activation above about 11%
S1P4 ag conf = S1P4 receptor agonists, retest, confirmation, cell-based, high throughput; 740 compounds, 7% hits; shares compounds with S1P4 agonist; S1P4 agonist cell-based reporter assay; AID 1523, 2009; activation, % at 4.98 µM; in the data active means activation above about 12%
S1P1 ag = S1P1 receptor agonists, human, counter-screen for S1P4 agonist project, cell-based | AID 1563, 2009 | shares compounds with S1P4 agonist | 740 compounds, 4% hits | activation, % at 4.98 µM | S1P1 agonist cell-based assay, activation; in the data active means activation above about 21%
Target sequence (P21453 whole entry, looked up): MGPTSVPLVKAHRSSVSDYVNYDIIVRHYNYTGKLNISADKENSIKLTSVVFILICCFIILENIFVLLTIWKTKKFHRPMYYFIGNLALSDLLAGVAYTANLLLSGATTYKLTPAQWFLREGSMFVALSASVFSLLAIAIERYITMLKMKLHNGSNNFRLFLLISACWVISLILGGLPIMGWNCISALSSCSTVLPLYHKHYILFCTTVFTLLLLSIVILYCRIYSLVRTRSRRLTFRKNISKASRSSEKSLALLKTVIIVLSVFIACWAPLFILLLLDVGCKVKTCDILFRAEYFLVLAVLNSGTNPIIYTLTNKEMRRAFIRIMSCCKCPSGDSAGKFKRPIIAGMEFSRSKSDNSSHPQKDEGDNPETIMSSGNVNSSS
Numbers stand for hits; - = inactive; . = not tested or not shown.

SMILES | NPY2 pot ag | NPY Y2 blocker | NPY-Y1 PAM-ag | NPY Y1 blocker | S1P4 antag | S1P4 agonist | S1P4 ag conf | S1P1 ag
CC(Nc1nc(-c2ccc3c(c2)NC(=O)CO3)cs1)c1ccccc1 (configuration not stated) | - | . | - | - | - | - | . | .
O=C(Nc1ccnc(-c2cccnc2)n1)c1ccc(Cl)c(Cl)c1 | - | - | - | - | - | 26.9 | - | -
CCOC(=O)CC1C(=O)NCCN1S(=O)(=O)c1ccc(Br)cc1 (configuration not stated) | - | . | - | - | - | 11 | - | -
CCc1ccc(/C(C)=N/NC(=O)c2ccccn2)cc1 | - | . | - | - | - | 12 | - | -
COc1ccccc1C(=O)NC(=S)Nc1ccc(N2CCOCC2)c(Cl)c1 | - | . | - | - | - | 35.6 | - | 81.1
Cc1ccc(NC(=O)C2SC(=Nc3ccccc3)C(C(=O)Nc3ccc(Cl)cc3)=C2N)cc1 (configuration not stated) | - | . | - | - | - | - | . | .
COC(=O)C(O)(NC(=O)c1ccncc1)C(F)(F)F (configuration not stated) | - | . | - | . | - | - | . | .
Cc1cc(C)n2c(SCC(=O)Nc3ccc(F)cc3)nnc2n1 | - | . | - | . | - | - | . | .
CCCCn1c(SCC(=O)Nc2cccc(OC)c2)nc2ccc(N3CCOCC3)cc2c1=O | - | - | - | - | - | 13.7 | - | -
CC(O)c1nc2ccccc2n1CCCOc1ccccc1 (configuration not stated) | - | . | - | . | - | - | . | .
COc1ccc(CCN/C=C2/CC(=O)NC2=O)cc1OC | - | - | - | - | - | 17 | - | -
Cc1nc(C(N)=O)nc2ccccc12 | - | . | - | . | - | - | . | .
COc1ccc2[nH]c3c(=O)n4c(nc3c2c1)SCCC4 | - | . | - | - | - | 36 | - | -
CC(C)Sc1nc2ccc(Br)cc2[nH]1 | - | . | - | - | - | 13.8 | - | -
CCOC(=O)c1ccc(NC(=S)NCCc2ccc(OC)c(OC)c2)cc1 | - | . | - | . | - | - | . | .
O=C(CSc1ccc(-c2cccs2)nn1)Nc1ccccc1 | - | . | - | - | - | 35 | - | -
COc1ccc(-c2noc(CSc3nc4sc(C)c(C)c4c(=O)n3-c3ccccc3)n2)cc1 | - | - | - | - | - | 21.1 | - | -
COc1ccc([N+](=O)[O-])cc1N(CC(O)CN(C)C)S(=O)(=O)c1ccc(C)cc1 (configuration not stated) | - | . | - | - | - | - | . | .
S=c1nc[nH]c2c1[nH]c1ccc(Cl)cc12 | - | . | - | . | - | - | . | .
O=C(CSc1nnc(-c2ccc(C(F)(F)F)cn2)s1)c1ccccc1 | - | . | - | . | - | - | . | .
N#Cc1nc(-c2ccco2)oc1N1CCOCC1 | - | - | - | - | - | - | . | .
CCOC(=O)c1ccc(NC(=S)N2CCN(CCNC3=CC(=O)CC(C)(C)C3)CC2)cc1 | - | . | - | - | - | - | . | .
CN(C)c1ccc(/C=N/N2CCN(c3ccccn3)CC2)cc1 | - | . | - | . | - | - | . | .
O=C(NCCc1ccncc1)c1ccccc1F | - | - | - | - | - | - | . | .
CC(Nc1nc(-c2ccccc2)nc2ccccc12)c1ccccc1 (configuration not stated) | - | . | - | - | - | - | . | .
SMILES | NPY2 pot ag | NPY Y2 blocker | NPY-Y1 PAM-ag | NPY Y1 blocker | S1P4 antag | S1P4 agonist | S1P4 ag conf | S1P1 ag
O=C(OCc1ccc(Cl)cc1)c1ccccc1C(=O)c1ccccc1 | - | - | - | - | - | - | . | .
CCCCNC(=O)c1onc(CCl)c1C(=O)OC | - | - | - | - | - | - | . | .
Cc1ccc(C(=O)Nc2cc([N+](=O)[O-])ccc2C)cc1 | - | . | - | - | - | - | . | .
CCCc1cc(=O)[nH]c(SCC(=O)Nc2ccc([N+](=O)[O-])cc2C#N)n1 | - | . | - | . | - | - | . | .
O=C(c1ccccc1)N1CCC(c2nc3c(nnn3Cc3ccccc3Cl)c(=O)[nH]2)CC1 | - | - | - | - | - | 55 | - | -
O=C(CCCN1C(=O)/C(=C/c2ccccc2Cl)SC1=S)NNC(=O)c1ccccc1 | - | - | - | - | - | 18 | - | -
CCc1cccc(CC)c1NC(=O)COC(=O)c1ccc2c(c1)S(=O)(=O)c1ccccc1C2=O | - | - | - | - | - | 12 | - | -
Cc1nnc(N)s1 | - | . | - | . | - | - | . | .
Cc1cc(N(CCO)CCO)ccc1N=Nc1cc(F)ccc1F | 69 | . | 62 | - | - | 11 | - | -
CCC1CCCCN1C(=S)Nc1ccc(OC(F)F)cc1 (configuration not stated) | - | - | - | - | - | 12 | - | -
COc1cccc(CNn2cnnc2)c1OCc1ccc(F)cc1 | - | - | - | - | - | - | . | .
CCOC(=O)N1CCN(Cc2nc(-c3ccc(Cl)cc3)no2)CC1 | - | - | - | - | - | 37 | - | -
CCCCCC(=O)Nc1ccc(Cl)cn1 | - | - | - | - | - | 15.1 | - | -
CCN(CC(=O)NC(C)C)C(=O)c1ccc(Cl)cc1 | - | - | - | - | - | 18 | - | -
O=C1NC2(CCCCCC2)C(=O)N1Cc1ccc([N+](=O)[O-])cc1 | - | - | - | - | - | - | . | .
CCN(CC)S(=O)(=O)c1ccc(N2CCOCC2)c(NCC(=O)Nc2ccc(F)cc2)c1 | - | . | - | - | - | - | . | .
Clc1ccc(C2CC(c3cccs3)n3ncnc3N2)c(Cl)c1 (configuration not stated) | - | . | - | - | - | 27 | - | -
CCOC(=O)CSc1ccc(-c2nc3ccccc3[nH]2)cn1 | - | - | - | - | - | 19 | - | -
COCCCNCCCCOc1ccc(C)cc1[N+](=O)[O-] | - | - | - | - | - | - | . | .
O=S(=O)(CCNCc1cccs1)c1ccc(Cl)cc1 | - | . | - | . | - | 36.5 | - | -
O=C(CCC1CCCCC1)Nc1nccs1 | - | . | - | - | - | 126 | - | -
C=CCc1c(O)c(CC)cc2c(C)cc(=O)oc12 | - | . | - | . | - | 27.7 | - | -
CCOC(=O)Nc1cccc(Cl)c1C | - | - | - | - | - | - | . | .
COc1ccc(C2CC(c3cccs3)=NN2c2ccc(C=O)cc2)cc1 (configuration not stated) | - | - | - | - | - | 23 | 17 | 21
Cc1ccc(Cn2c(=N)n(CC(=O)c3ccccc3)c3ccccc32)cc1 | - | . | - | - | - | - | . | .
